Shown are actives, neighbours in structure and some others; about 7.2% of the full set was active somewhere.
M1 antagonist = antagonists of rat M1 muscarinic receptor; B-score at 10 µM; Muscarinic acetylcholine receptor M1 (Rattus norvegicus), P08482; 64,000 tested, 3.4% active; CHO-M1 cells, Fluo-4 calcium, ACh EC80 antagonist mode; stronger effect = lower value;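 active = calcium fluorescence response, raw or row-and-column corrected B-score, differing from the plate sample mean either way at a set confidence level, mostly lower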
Target sequence (P08482 whole entry, looked up): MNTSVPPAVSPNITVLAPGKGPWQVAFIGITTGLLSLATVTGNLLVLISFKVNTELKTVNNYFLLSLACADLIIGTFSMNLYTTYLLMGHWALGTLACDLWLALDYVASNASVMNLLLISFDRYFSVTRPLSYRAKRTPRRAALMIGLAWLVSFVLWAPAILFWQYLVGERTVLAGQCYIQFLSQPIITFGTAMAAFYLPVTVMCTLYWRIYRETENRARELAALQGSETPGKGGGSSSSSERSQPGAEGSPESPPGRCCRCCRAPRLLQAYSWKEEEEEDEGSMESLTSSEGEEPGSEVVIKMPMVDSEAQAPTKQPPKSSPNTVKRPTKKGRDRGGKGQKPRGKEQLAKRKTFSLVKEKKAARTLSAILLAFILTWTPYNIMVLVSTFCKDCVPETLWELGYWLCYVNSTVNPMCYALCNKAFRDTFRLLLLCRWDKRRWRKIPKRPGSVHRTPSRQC
DAT uptake mod = changed hDAT dopamine uptake under cocaine IC80, either direction, primary screen, cocaine antagonist project, cell-based, LLC-PK1 hDAT, [14C]-dopamine uptake, MLSMR | B-score at 10 µM | AID 449768, 2010 | 110,000 tested, 1.3% active | LLC-PK1 hDAT cells, [14C]-dopamine uptake with cocaine IC80; actives deviate in either direction | Sodium-dependent dopamine transporter (Homo sapiens), Q01959;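 active = Z score or B-score, a plate-position-corrected score, falls beyond the plate's 99.7% confidence bounds, in either direction; inactive = both scores lie inside the 99.7% bounds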
M1 agonist = M1 muscarinic receptor agonists, primary screen, CHO-M1 cells, Fluo-4 calcium, agonist mode; Muscarinic acetylcholine receptor M1; Fluo-4 calcium fluorescence; stronger effect = higher value; B-score at 10 µM; 64,000 tested, 3% active; AID 626, 2007;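 active = fluorescence rise, raw or as B-score row- and column-corrected plate score, outside the 99.7% band of its plate's samples, either direction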
D1 mod = D1 CRE-luciferase signal change, two-sided – cell-based, HEK293 D1, dopamine EC30, D1 allosteric modulator project, primary screen; D(1A) dopamine receptor (Homo sapiens), P21728; dopamine EC30 potentiation; actives deviate in either direction; B-score at 10 µM; 58,000 tested, 5.9% active;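 active = luminescence count or its row- and column-corrected plate score outside the 99.7% band of the plate's sample wells, on either side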
HEK293 NFkB inh = inhibitors of PMA/ionomycin-induced NF-kB reporter, primary screen, antigen receptor NF-kB inhibitor project, cell-based, HEK-293 luciferase reporter, luminescence; HEK-293 NF-kB luciferase reporter; inhibition, % at 3 µM; 62,000 tested, 0.21% active; AID 465, 2006;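 active = inhibition above the mean of all tested compounds plus 3 SD, cut at about 40% in these data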
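Material: HEK-293 cells with stable firefly luciferase reporter driven by four HIV NF-kB elements / Also added: PMA plus ionomycin mix as NF-kB-activating stimulus / Compound dosing: 3 µM once, 0.30% DMSO / Times: 1 h pretreatment, 16 h stimulation, 37 °C / Signal: luminescence / Evaluation: per-plate % inhibition versus controls / Benchmarks: DMSO and 10 µM reference inhibitor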
BAP1 inh = inhibitors of BAP1 deubiquitinase, primary screen, biochemical, Ub-AMC fluorescence, kinetic. Ubiquitin carboxyl-terminal hydrolase BAP1 (Homo sapiens), Q92560. recombinant BAP1, Ub-AMC hydrolysis fluorescence kinetic; stronger effect = lower value. calls only at 20 µM. 72,000 tested, 0.48% active. AID 436, 2006;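 active = activity remaining at or below 50% of control, provided the compound also passes the data quality filters; inactive = the rest, including low values that fail the filters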
Hits are given with their value; i = inactive; nt = not tested or not shown; + = active, no number.

SMILES	M1 antagonist	DAT uptake mod	M1 agonist	D1 mod	HEK293 NFkB inh	BAP1 inh
CCc1ccc2nc(NC3=NCN(CCN4CCOCC4)CN3)nc(C)c2c1	-3.3	nt	i	i	i	i
COc1ccc(NC(=O)c2cc3ccccn3n2)cc1	i	i	i	-4.7	i	i
CC(C)C1COC(c2cccc3ccccc23)=N1 (stereo not given)	nt	3	nt	nt	nt	nt
O=C(CSc1ccc(-c2nc3ccccc3[nH]2)cn1)N1CCN(C(=O)c2ccco2)CC1	i	i	11.9	i	i	nt
CC(=O)Nc1ccc(C(=O)CSc2nc(N)cc(=O)[nH]2)cc1	nt	nt	nt	nt	nt	i
CC[C@@H](C)C(NC(=O)OC(C)(C)C)c1cn([C@@H](Cc2ccc(O)cc2)C(=O)N2CCN(C(=O)OC(C)(C)C)CC2)nn1 (stereo not given in full)	nt	1.96	nt	nt	nt	nt
COc1ccc(CC(CC(=O)O)C(=O)Nc2ccc(Cl)cc2)cc1 (stereo not given)	nt	nt	nt	nt	nt	i
CCCCCCn1cnc2c(c1=O)c1nc3ccccc3nc1n2/N=C/c1ccco1	i	4	i	i	i	i
Cn1c(C(=O)NCCN2CCN(c3ccccc3F)CC2)cc2c(=O)n(C)c3ccccc3c21	i	nt	i	-3.72	i	i
COC(=O)c1[nH]c2ccccc2c1NC(=O)CN1CCCCCC1	i	i	i	i	i	i
COc1ccccc1C1N(c2ccc(F)cc2)C(=O)C2CCCN21 (stereo not given)	i	i	i	i	i	i
CCn1c(NCc2ccccn2)nc2c1c(=O)n(C)c(=O)n2C	i	4	i	i	i	i
CCc1ccc(NC(=O)c2cc3nc(-c4ccccc4)cc(C)n3n2)cc1	nt	nt	nt	nt	nt	i
Cn1c(CCNC(=O)c2ccco2)nc2cc(NC(=O)c3ccco3)ccc21	i	i	i	i	i	i
CCOC(=O)COc1ccc(S(=O)(=O)NCc2ccco2)cc1	i	i	i	i	i	i
O=C1NCCCC2c3cc(O)c4ccccc4c3OC12N1CCCCC1 (stereo not given)	i	-3.4	i	i	i	i
O=C(CSc1nc2ccccc2o1)Nc1nc2c(s1)CCCC2	i	nt	i	-2.4	i	i
Cc1ccc(C(=O)c2ccc(N3CCOCC3)c(F)c2)cc1	nt	4.5	nt	nt	nt	nt
c1cc(C(c2nnnn2C2CCCCC2)N2CCN3CCCC3C2)ccn1 (stereo not given)	i	i	i	i	i	i
O=C(c1ccccc1)N1CCN(C(=O)c2ccccc2Br)CC1	i	-7.7	i	i	i	i
CC(C)n1cnc2c(Nc3ccc(C(=O)O)cc3)nc(Cl)nc21	nt	-4	nt	nt	nt	nt
Cc1ccnc(Nc2nc(-c3c(C)nc4sccn34)cs2)c1	i	i	i	i	i	i
N#Cc1nc(-c2ccco2)oc1N1CCc2ccccc2C1	i	i	3.9	i	i	nt
COc1cc2c(C(=O)N3CCN(C4CCCCC4)CC3)cn(CC(C)C)c(=O)c2cc1OC	nt	i	nt	-5.7	i	i
COCCOC(=O)C1=C(C)NC2=C(C(=O)CC(C)(C)C2)C1c1ccc(OC)c(OC)c1 (stereo not given)	nt	nt	nt	nt	nt	i
SMILES	M1 antagonist	DAT uptake mod	M1 agonist	D1 mod	HEK293 NFkB inh	BAP1 inh
COC(=O)c1[nH]c2c(c1C)C(=O)CC(c1ccccc1)C2 (stereo not given)	nt	i	nt	i	44	i
CCCCC1=CC2=CC(=O)C(C)(OC(=O)CC)C(=O)C2=CN1c1ccccc1 (stereo not given)	nt	-2.9	nt	nt	nt	nt
CCOC(=O)C(CC)Sc1nc2c(c(=O)[nH]c(=O)n2C)n1CCc1ccccc1 (stereo not given)	i	i	i	i	i	i
Cc1ccc(C(=O)NCCn2cc(SCC(=O)Nc3cc(C)on3)c3ccccc32)cc1	i	i	i	i	47	i
Cc1ccc(NCc2nc3ccccc3n2C)cc1	i	i	i	-4.1	i	i
Cc1oc(-c2nc3ccccc3n2C)cc1C(=O)c1ccccc1	i	i	i	-3.8	i	i
O=C(CC(Sc1cccs1)c1cccc([N+](=O)[O-])c1)c1ccccc1 (stereo not given)	nt	nt	nt	nt	nt	i
COc1ccc(NC(=O)CSc2nnc(-c3ccccn3)n2N)cc1	i	2.5	i	i	i	nt
CCCc1ccc(-c2ccc(C(=O)Nc3ccc(C)cc3C)cc2)nc1	nt	nt	nt	nt	nt	i
O=C(NCc1ccccc1)C1=C[C@H](C2CCCCC2)C[C@H](OCCCCO)O1	nt	2.1	nt	nt	nt	nt
O=C1CCCC2=C1C(c1ccco1)Nc1ccc(C(=O)c3ccccc3)cc1N2 (stereo not given)	i	3.7	i	i	i	i
Cn1c(C(O)c2ccccc2)[n+](C)c2ccccc21 (stereo not given)	nt	nt	nt	nt	nt	i
CN1CCN(CC(=O)N2c3ccc(S(=O)(=O)NCCNC(=O)OC(C)(C)C)cc3C(=O)Nc3cccnc32)CC1	nt	i	nt	nt	nt	nt
CCc1ccc2[nH]c(=O)c(CN(CCCN3CCOCC3)C(=O)Nc3cccc(Cl)c3)cc2c1	i	3.3	i	i	i	i
O=c1c(-c2ccc(Br)cc2)coc2c(CN3CCOCC3)c(O)ccc12	i	i	i	i	i	nt
Cn1c(C(=O)NCCCN2CCN(c3ccc(F)cc3)CC2)cc2c(=O)n(C)c3ccccc3c21	i	nt	i	-5.2	i	i
COc1ccccc1/C=C/C(=O)c1cc(Br)ccc1OC(=O)c1ccco1	nt	2.6	nt	nt	nt	nt
Cc1cccc(OCC(=O)Nc2ccc(N3CCCC3)cc2)c1C	i	i	i	i	i	i
Cc1ccc2nc3c(cc(C#N)c(=O)n3CC3CCCO3)c(=O)n2c1 (stereo not given)	i	i	i	-3.6	i	i
Clc1ccc(Cc2noc(Cc3ccccc3)n2)cc1Cl	1.8	i	i	i	i	i
CCCCn1c(SCc2nnc(-c3ccccc3)o2)nc2c1c(=O)n(C)c(=O)n2C	i	i	3	i	i	i
CC(=O)Nc1ccc(N2C(=O)CSC2c2ccc(Br)cc2)cc1 (stereo not given)	nt	nt	nt	nt	nt	i
Cc1ccc(CNc2nc(N)c([N+](=O)[O-])c(Nc3ccc(F)cc3)n2)cc1	nt	-11	nt	nt	nt	nt
Cc1cc(Cl)ccc1NC(=O)c1ccc(N(C)S(=O)(=O)c2ccccc2)cc1	nt	nt	nt	nt	nt	i
Cc1[nH]nc2c1C1(CCN(Cc3ccccc3)CC1)C(C#N)=C(N)O2	i	i	4.1	i	i	i
SMILES	M1 antagonist	DAT uptake mod	M1 agonist	D1 mod	HEK293 NFkB inh	BAP1 inh
Cc1ccc2cccc(OCC(=O)NCc3ccco3)c2n1	i	i	i	i	i	i
COc1ccc(Oc2coc3c(CN4CCOCC4)c(O)ccc3c2=O)cc1	nt	-7.4	nt	nt	nt	nt
CC(=O)Nc1cccc(-c2csc(Nc3cc(C)ccn3)n2)c1	nt	3.1	nt	nt	nt	nt
CC(=O)Nc1cccc(-c2csc(Nc3ccccn3)n2)c1	nt	2.5	nt	nt	nt	nt
CN(Cc1ccccc1)c1nc2c(c(=O)[nH]c(=O)n2C)n1CCCSc1ncccn1	i	i	i	nt	i	i
COc1ccc(CNC(=O)C(C)NC(=O)c2cc3ccccc3o2)cc1 (stereo not given)	i	-1.7	i	i	i	i
C1=C(c2ccccc2)Nc2ncnn2C1c1ccccc1 (stereo not given)	nt	i	nt	nt	nt	i

Screens from PubChem.
